Experimental data as given in PubChem BioAssay AID2764 (Sanford-Burnham Center for Chemical Genomics, 2010).
This is one part of the list. The source made the active and inactive calls.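 Rule for the calls: active = activation above 40%, taking the highest of four retests; inactive = the rest.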

Target: Apelin receptor (Homo sapiens) (UniProt P35414)
Test: APJ activation via beta-arrestin recruitment – cell-based, single concentration, CHO-K1, luminescence, confirmation (AID 2764);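 note: plate controls were DMSO wells for no effect and apelin-13 at 10 nM for full effect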
Settings: CHO-K1 APJ PathHunter beta-arrestin, at 20 µM, stronger effect = higher value
Summary of the method: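 Benchmarks: Positive control apelin-13 at 10 nM final | Material: CHO-K1 cells with tagged APJ and beta-arrestin | Read-out basis: beta-arrestin recruitment to APJ as % activation | Signal: Chemiluminescence from beta-gal fragment complementation, detection reagent | Timing: Overnight cell seeding, 90 min compound exposure at 25 °C, 60 min detection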

Sequence of Apelin receptor (Homo sapiens) (P35414 whole entry, looked up): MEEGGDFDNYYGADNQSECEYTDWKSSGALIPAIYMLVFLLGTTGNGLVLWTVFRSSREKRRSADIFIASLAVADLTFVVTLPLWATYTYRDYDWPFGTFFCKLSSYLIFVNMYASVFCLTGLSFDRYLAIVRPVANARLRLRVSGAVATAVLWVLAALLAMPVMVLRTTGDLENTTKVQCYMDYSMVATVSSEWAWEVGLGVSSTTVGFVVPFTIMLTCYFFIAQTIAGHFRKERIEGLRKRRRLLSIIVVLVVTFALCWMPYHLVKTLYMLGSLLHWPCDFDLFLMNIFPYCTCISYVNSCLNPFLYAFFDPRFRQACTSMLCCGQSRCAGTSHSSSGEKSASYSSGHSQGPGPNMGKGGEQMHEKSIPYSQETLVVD

activation, inactive:
O=C(CSc1nc(Nc2ccccc2)nc(N2CCOCC2)n1)Nc1cc(Cl)ccc1O 15.9%
Cc1ccccc1-n1nnc2c(=O)oc3ccccc3c21 7.92%
CCC(C)(C)C1CCC(=NNC(=O)c2ccc(Br)o2)CC1 (configuration not stated) 12.3%
Nc1nc(-c2sc3nc4c(cc3c2N)CCCC4)nc(N2CCOCC2)n1 15%
COc1ccc(C(=O)O/N=C(\N)Cc2ccc(Cl)cc2Cl)cc1OC 24.9%
CCCc1ccc(OCc2ccc(C(=O)N/N=C/c3cccc([N+](=O)[O-])c3)o2)c(OC)c1 19.3%
CCOc1cc2[nH]c(=S)n(CCCN3CCCC3=O)c(=O)c2cc1OCC 20.1%
Cc1ccc2nc(-c3ccc(NC(=O)c4cccnc4)cc3)oc2c1 18.4%
CC1=C/C(=N\OS(=O)(=O)c2ccccc2)C=CC1=O 30.6%
COc1cc(NC(=O)C2=C(C)OCCS2)c(Cl)cc1C(=O)NCCN1CCN(C)CC1 11.7%
CC(=O)N1CCCc2cc(S(=O)(=O)N3CCCC(C(=O)N4CCN(c5cccc(Cl)c5)CC4)C3)ccc21 (configuration not stated) 27.4%
CCCCCCc1cc2cc(-c3nnc(-c4ccccc4)o3)c(=O)oc2cc1O -0.485%
